Calls of active or inactive are those of the source. The calls are words filed in the database; no cut-off is given here.
Columns and labels:
[1] = Cytotoxicity against HEK293 cells by WST-1 assay; assay type: cell-based; conditions: human
How it was run: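 HEK293 cells, poly-Lys-coated wells (1 × 10^4 cells/well), grown 16–20 h, then exposed to compounds in DMEM/5% FBS (0.1% DMSO final) for 20–22 h. WST-1 added, 2 h, A405 read. Viability = treated/vehicle absorbance after background (no-cell wells) subtraction; CC50 derived from dose curves.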

[2] = system: Rhodopsin (Homo sapiens), P08100 [P23H]; experiment: Induction of subcellular localization of HA-tagged human rhodopsin P23H mutant on HEK293 cell surface by immunofluorescence microscopy; assay type: cell-based
[3] = system: HEK293; experiment: Upregulation of HA-tagged rhodopsin P23H expression in HEK293 cell surface by ELISA; assay type: functional, cell-based; conditions: Homo sapiens
How it was run: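 HEK293 in poly-lysine-coated wells transfected with HA-tagged human P23H rhodopsin; 2–3 h later compounds in DMEM/5% FBS (0.1% DMSO final) for 20 h. Non-permeabilized cells fixed, blocked, HRP-anti-HA 1.5 h rt, chemiluminescent readout. Background-subtracted signal expressed relative to untreated cells (=1.0); ≥2 independent experiments (n >4).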

In the case of `O=Cc1ccc(COC(=O)c2ccc3c(c2)CCCC3)cc1`, the CC50 [1] is reported as greater than 100 µM.

`CC(C)(C)c1cccc(C(=O)OCc2ccc(C=O)cc2)c1` gave a CC50 [1] of 73 µM.

Work on `CC(C)(C)c1ccc(C(=O)OCc2ccc(C=O)cc2)cc1` yielded a CC50 [1] of 63 µM.

`CC(C)(C)c1cc(C(=O)OCc2ccc(C=O)cc2)cc(C(C)(C)C)c1` showed a CC50 [1] of 34 µM.

In the case of `O=Cc1ccc(COC(=O)c2cc(C(F)(F)F)cc(C(F)(F)F)c2)cc1`, the CC50 [1] is reported as greater than 100 µM.

With `CC1=C(/C=C/C(C)=C\C=C\C(C)=C\C=O)C(C)(C)CCC1` [ISO RHODOPSIN] the CC50 [1] was 28 µM, the Activity [2] was “Active” and the Activity [3] was “Dose-dependent effect”.

In the case of `CC1(C)CCC(C)(C)c2cc(C(=O)OCc3ccc(C=O)cc3)ccc21`, the CC50 [1] is reported as 48 µM.

With `CC1=C(/C=C/C(C)=C/C=C\C(C)=C\C=O)C(C)(C)CCC1` [RHODOPSIN] the CC50 [1] was 23 µM, the Activity [2] was “Active” and the Activity [3] was “Dose-dependent effect”.

In the case of `O=C(O)c1ccc(COC(=O)c2cc(C(F)(F)F)cc(C(F)(F)F)c2)cc1`, the CC50 [1] is reported as greater than 100 µM.

Compound `NC(=O)c1ccc(COC(=O)c2cc(C(F)(F)F)cc(C(F)(F)F)c2)cc1` has a CC50 [1] greater than 100 µM.

In the case of `O=C(OCc1ccc(B(O)O)cc1)c1cc(C(F)(F)F)cc(C(F)(F)F)c1`, the CC50 [1] is reported as 49 µM.

In the case of `CC1(C)CCC(C)(C)c2cc(C(=O)NCc3ccc(C=O)cc3)ccc21`, the CC50 [1] is reported as 49 µM.
